Experiments:
HT-29 [1] = assay: Cytotoxicity against human HT-29 cells assessed as growth inhibition at 25 uM after 72 hrs by MTT assay relative to control; format: functional; conditions: HT-29, 72 h, read-out: GI
In short: (§1)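 Cells in logarithmic growth kept in DMEM with 10% FBS, 10 mM sodium bicarbonate, penicillin 100 IU/mL, glutamine 4 mM, at 37 °C under 5% CO2. Plated in duplicate at 2500–4000 cells/well. Compound (30 mM DMSO stock) added 24 h after plating. MTT read at 540 nm after 72 h exposure.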

HT-29 [2] = assay: Cytotoxicity against human HT-29 cells assessed as growth inhibition after 72 hrs by MTT assay; format: functional; conditions: HT-29, 72 h; in short: as §1
DU-145 [3] = assay: Cytotoxicity against human DU145 cells assessed as growth inhibition at 25 uM after 72 hrs by MTT assay relative to control; format: functional; conditions: DU-145, 72 h, read-out: GI; in short: as §1
A2780 [4] = assay: Cytotoxicity against human A2780 cells assessed as growth inhibition after 72 hrs by MTT assay; format: functional; conditions: A2780, 72 h; in short: as §1
[5] = Cytotoxicity against mouse SMA cells assessed as growth inhibition after 72 hrs by MTT assay; format: functional; in short: as §1
[6] = Cytotoxicity against human BE(2)-C cells assessed as growth inhibition at 25 uM after 72 hrs by MTT assay relative to control; format: functional; conditions: read-out: GI; in short: as §1
A-431 [7] = assay: Cytotoxicity against human A431 cells assessed as growth inhibition at 25 uM after 72 hrs by MTT assay relative to control; format: functional; conditions: A-431, 72 h, read-out: GI; in short: as §1
[8] = Cytotoxicity against mouse SMA cells assessed as growth inhibition at 25 uM after 72 hrs by MTT assay relative to control; format: functional; conditions: read-out: GI; in short: as §1
[9] = Cytotoxicity against human MIA cells assessed as growth inhibition after 72 hrs by MTT assay; format: functional; in short: as §1
DU-145 [10] = assay: Cytotoxicity against human DU145 cells assessed as growth inhibition after 72 hrs by MTT assay; format: functional; conditions: DU-145, 72 h; in short: as §1
A-431 [11] = assay: Cytotoxicity against human A431 cells assessed as growth inhibition after 72 hrs by MTT assay; format: functional; conditions: A-431, 72 h; in short: as §1
SW480 [12] = assay: Cytotoxicity against human SW480 cells assessed as growth inhibition after 72 hrs by MTT assay; format: functional; conditions: SW480, 72 h; in short: as §1
A2780 [13] = assay: Cytotoxicity against human A2780 cells assessed as growth inhibition at 25 uM after 72 hrs by MTT assay relative to control; format: functional; conditions: A2780, 72 h, read-out: GI; in short: as §1
[14] = Cytotoxicity against human MIA cells assessed as growth inhibition at 25 uM after 72 hrs by MTT assay relative to control; format: functional; conditions: read-out: GI; in short: as §1
[15] = Cytotoxicity against human U87 cells assessed as growth inhibition at 25 uM after 72 hrs by MTT assay relative to control; format: functional, U-87MG ATCC; conditions: U-87 MG, read-out: GI; in short: as §1
[16] = Cytotoxicity against human H460 cells assessed as growth inhibition after 72 hrs by MTT assay; format: functional; conditions: NCI-H460, 72 h; in short: as §1
SW480 [17] = assay: Cytotoxicity against human SW480 cells assessed as growth inhibition at 25 uM after 72 hrs by MTT assay relative to control; format: functional; conditions: SW480, 72 h, read-out: GI; in short: as §1
[18] = Cytotoxicity against human SJ-G2 cells assessed as growth inhibition at 25 uM after 72 hrs by MTT assay relative to control; format: functional; conditions: SJ-G2, 72 h, read-out: GI; in short: as §1
[19] = Cytotoxicity against human H460 cells assessed as growth inhibition at 25 uM after 72 hrs by MTT assay relative to control; format: functional; conditions: NCI-H460, 72 h, read-out: GI; in short: as §1
MCF7 [20] = assay: Cytotoxicity against human MCF7 cells assessed as growth inhibition after 72 hrs by MTT assay; format: functional; conditions: MCF7, 72 h; in short: as §1
MCF7 [21] = assay: Cytotoxicity against human MCF7 cells assessed as growth inhibition at 25 uM after 72 hrs by MTT assay relative to control; format: functional; conditions: MCF7, 72 h, read-out: GI; in short: as §1
[22] = Cytotoxicity against human SJ-G2 cells assessed as growth inhibition after 72 hrs by MTT assay; format: functional; conditions: SJ-G2, 72 h; in short: as §1
[23] = Cytotoxicity against human U87 cells assessed as growth inhibition after 72 hrs by MTT assay; format: functional, U-87MG ATCC; conditions: U-87 MG; in short: as §1
[24] = Cytotoxicity against human BE(2)-C cells assessed as growth inhibition after 72 hrs by MTT assay; format: functional; in short: as §1

Compound: O=C(NCCc1ccc(O)cc1)c1cc(Br)c(Br)[nH]1
- inhibition of growth at 25 µM (HT-29 [1]): 48%
- GI50 (HT-29 [2]): 28 µM
- inhibition of growth at 25 µM (DU-145 [3]): 3%
- GI50 (A2780 [4]): 11 µM
- GI50 [5]: 23 µM
- inhibition of growth at 25 µM [6]: 101%
- inhibition of growth at 25 µM (A-431 [7]): 68%
- inhibition of growth at 25 µM [8]: 46%
- GI50 [9]: 43 µM
- GI50 (DU-145 [10]): > 50 µM
- GI50 (A-431 [11]): 20 µM
- GI50 (SW480 [12]): > 50 µM
- inhibition of growth at 25 µM (A2780 [13]): 90%
- inhibition of growth at 25 µM [14]: 20%
- inhibition of growth at 25 µM [15]: < 0%
- GI50 [16]: 39 µM
- inhibition of growth at 25 µM (SW480 [17]): < 0%
- inhibition of growth at 25 µM [18]: 44%
- inhibition of growth at 25 µM [19]: 11%
- GI50 (MCF7 [20]): 12 µM
- inhibition of growth at 25 µM (MCF7 [21]): 81%
- GI50 [22]: 30 µM
- GI50 [23]: > 50 µM
- GI50 [24]: 16 µM

From ChEMBL document CHEMBL3112444, “Synthesis and anticancer activity of focused compound libraries from the natural product lead, oroidin” (2014)
